# MT stabilize HCS: microtubule stabilizers in HeLa cells, primary screen, imaging, high-content imaging; HeLa tubulin immunostaining HCS, 24 h; share of cells brighter than vehicle mean+2SD; 0.83% of 200,000 active; % tubulin-high responders, % at 10 µM;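 active means plate Z-score above 3 for both tubulin-high and condensed-nucleus cell shares, with cell loss under 80%, at 10 µM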;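 further: anti alpha tubulin signal scored within the nucleus-defined area of each cell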
# IEC-6 tox: cytotoxicity in IEC-6 intestinal epithelial cells, primary screen, cytotoxicity control for KLF5 inhibitor project, cell-based, luminescence | IEC-6 cytotoxicity, luminescence viability | inhibition, % at 5 µM | 0.78% of 290,000 active; in the data active means inhibition above about 22%
# Ba/F3 V617F tox: reduced viability of JAK2V617F-dependent Ba/F3 cells, primary screen, JAK2V617F inhibitor project, cell-based, Ba/F3 EpoR-JAK2V617F, luminescence; ATP luminescence; inhibition, % at 5.6 µM; 1.1% of 220,000 active; AID 1446, 2008;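 active means inhibition above the campaign mean plus 3 SD over all tested compounds, cut at about 24% in these data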;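 further: cytokine-independent growth of Ba/F3 cells driven by EpoR plus mutant JAK2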
# KLF5 inh: KLF5 expression inhibitors, primary screen, DLD-1 cells, luminescence | 0.23% of 290,000 active | DLD-1 KLF5 promoter-luciferase reporter | inhibition, % at 5 µM | AID 1700, 2009;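 active means inhibition above a per-plate limit of that plate's mean compound inhibition plus 3 SD, cut at about 60% in these data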;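 further: higher means less KLF5 promoter-driven luciferase light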
# BaF3 parental: parental Ba/F3 cell viability inhibition, counter-screen for JAK2V617F inhibitor project, murine pro-B, CellTiter-Glo luminescence; inhibition, % at 5.6 µM; 1.1% of 220,000 active; CellTiter-Glo ATP luminescence;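 active means inhibition above a per-campaign cutoff, the mean inhibition of all tested compounds plus 3 SD, cut at about 27% in these data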
# bCat nuc transl: modulators of beta-catenin nuclear translocation, primary screen, imaging, HeLa cells, immunofluorescence, high-content; nuclear translocation activity, % at 5 µM; 0.3% of 190,000 active;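 active means nuclear translocation activity above 50% at 5 µM, with a well cell count of 50 or more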;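 further: per-cell ratio of nuclear to cytoplasmic median beta-catenin stain intensity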
#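 Test system: human HeLa cell line; Doses: 5 µM primary, 0.02–20 µM confirmation; Incubation: 24 h compound exposure, 37°C; Detection: beta-catenin immunofluorescence imaging with DAPI; Read-out: beta-catenin nuclear/cytoplasmic ratio, % activation.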
# A number is an active result; n = inactive; x = no result shown. Rows were chosen to be rich in hits. Some 2.1% of all compounds tested hit in one or more screens of this group.
SMILES,MT stabilize HCS,IEC-6 tox,Ba/F3 V617F tox,KLF5 inh,BaF3 parental,bCat nuc transl
Cc1ccc(NC(=O)C(=O)NCc2ccc(/C=C(/C#N)C(=O)NCc3cccnc3)o2)cc1C,n,n,n,n,n,n
Nc1c(-c2ccccc2Cl)cnn1-c1cccc([N+](=O)[O-])c1,n,n,n,n,46.4,n
Cc1nc2c(cnn2-c2ccccc2Cl)c(=O)n1-c1ccc(C(C)C)cc1,n,n,n,n,n,x
CC(C)C(=O)Nc1cccc(C(=O)N2CCCCC2C)c1 (configuration not stated),n,n,32,n,49,n
COc1cccc(C(=O)/C=C/Nc2ccc(S(=O)(=O)Nc3cnc4ccccc4n3)cc2)c1,n,n,n,n,n,n
O=C(NCCCn1ccnc1)c1cc2c(ccc3ccccc32)o1,n,n,n,n,n,n
O=C(NCc1cccnc1)c1ccc([N+](=O)[O-])cc1,n,n,n,n,n,n
C/C=C/C(=O)N(CC)c1ccccc1C,x,n,n,n,n,n
O=c1c2ccccc2nc(/C=C/c2ccc([N+](=O)[O-])o2)n1CCCO,n,n,101.2,n,101.6,n
CC(C)c1ccc(OCC(=O)NC2CC(C)(C)NC(C)(C)C2)c(Br)c1,x,n,x,n,x,x
CCC/C(O)=C1\C(=O)CC(C)(C)CC1=Nc1ccc(OC)cc1OC,n,n,n,n,n,76
CN(C)c1cc[n+](CC(=O)N2c3ccccc3Sc3ccccc32)cc1,n,n,24,n,37,n
Clc1ccc(Cn2c(/C=C/c3ccco3)nc3ccccc32)cc1,n,n,n,n,27.0,n
CC(C)CCNC(=O)NC(=O)COc1ncnc2sccc12,n,n,n,n,96,n
CCn1cc(CNC(=O)CCSc2nc(-c3ccco3)cc(C(F)(F)F)n2)cn1,43,n,n,n,n,n
O=C(O)c1cnn(-c2nc(-c3ccc(F)cc3)cs2)c1C(F)(F)F,n,n,n,n,n,n
N#C/C(=C/c1ccc(N2CCOCC2)o1)c1ccc(Br)cc1,n,n,58,n,62,n
Oc1ccc(C(=S)N2CCN(c3cccc(Cl)c3)CC2)cc1,n,n,n,n,n,n
COCCn1c(SCC(=O)/C=C2\N(C)c3ccccc3C2(C)C)nnc1-c1ccncc1,n,n,32,n,34,n
CCCCNc1c2c3c(cccc3n(C)c1=O)C(=O)c1ccccc1-2,27,n,n,n,n,n
CCCCn1c2c(c(=N)c3ccccc31)CCC2,x,n,71.3,n,60.8,n
CC(=O)Nc1ccc(C2=NN(Cc3nnc(-c4ccccc4)o3)C(=O)SC2)cc1,n,n,n,n,n,n
C=C1C(=O)[C@@]23[C@H](O)C[C@@H]4C(C)(C)CC[C@H](O)[C@]4(C)[C@@H]2C[C@H](O)[C@@H]1[C@H]3O,n,n,62,n,73,x
CCc1ccc(S(=O)(=O)/N=C2/C=C(Sc3ncn[nH]3)C(=O)c3ccccc32)cc1,n,n,71,n,34,n
CCc1ccc(S(=O)(=O)N2CCN(c3ccccc3OC)CC2)cc1,x,n,x,n,x,x
SMILES,MT stabilize HCS,IEC-6 tox,Ba/F3 V617F tox,KLF5 inh,BaF3 parental,bCat nuc transl
O=C(c1ccc(Cl)cc1)c1cc([N+](=O)[O-])ccc1N1CCOCC1,n,n,72.5,n,74.2,n
COc1cc2c(cc1OC)C(c1ccccc1)=NCC2,n,n,n,n,n,n
Cc1cc[n+](CC(=O)N2CCCc3ccccc32)cc1,n,n,n,n,n,n
CCOC(=O)c1ccc2c(c1)n(CC)c(C)[n+]2CC,n,n,n,n,36.5,n
O=C(COC(=O)c1cccs1)NCc1ccco1,x,x,x,x,x,n
Cc1ccc(Cn2cc(SCC(N)=O)c3ccccc32)cc1,n,n,n,n,n,n
CC1CCCC(N2CCN(C(=O)c3cccc(F)c3)CC2)C1 (configuration not stated),n,n,n,n,n,n
CCCCn1c(=O)c(C(=O)N/N=C/c2ccc(F)cc2)c(O)c2ccccc21,n,n,n,n,79.7,n
Cc1ccc(C(=O)NCCc2nnc3ccc(SCC(=O)Nc4cc(C)on4)nn23)cc1,n,n,n,n,n,n
COc1cccc(/C=N/NC(=O)c2ccc(-c3ccccc3)cc2)c1O,n,n,n,n,n,x
Cc1ccc2c(c1)CCCN2C(=O)c1ccc2c(c1)OCO2,n,n,29,n,30,n
S=c1[nH]cc(-c2ccccc2)n1-c1ccccc1,n,n,n,n,n,n
CCn1c(/C=C/N(C)c2ccccc2)[n+](CC)c2ccc(Cl)cc21,n,n,87,n,65,n
COCCOC(=O)c1[nH]c2c(c1C)C(=O)CC(c1ccco1)C2 (configuration not stated),n,n,76,n,77,66
O=C(Nc1ccc(N2CCN(c3ccc(O)cc3)CC2)cc1)Oc1ccccc1,17.9,n,n,n,n,n
Cc1ccc2c(c1)nnn2C1CCN(S(=O)(=O)c2ccc(C(=O)N3C(C)CCCC3C)cc2)CC1 (configuration not stated),n,n,51,n,58,n
CCCCN(CC)Cc1c(O)ccc2c(-c3ccccc3)cc(=O)oc12,x,n,n,n,29,n
Cc1ccc(CN=C(N)Nc2nc(C)cc(C)n2)cc1,12.1,48.0,80.6,n,77.3,n
COc1ccccc1NC(=O)Nc1nc(C(C)(C)C)cs1,n,n,n,n,n,n
COc1ccc(-c2nnnn2-c2ccccc2OC)cc1,20,n,n,n,n,n
O=C(Nc1cc(C(F)(F)F)ccc1N1CCOCC1)c1ccc2ccccc2n1,n,n,n,n,n,n
O=C(CN1CCN(c2ccc(C(F)(F)F)cn2)CC1)Nc1ccc2c(c1)OCO2,x,n,n,n,n,n
Cc1cccc[n+]1CC(=O)/C=C1\N(C)c2ccccc2C1(C)C,n,n,91,n,67,n
O=C(CN1CCOCC1)Nc1ncc(Cc2ccccc2Cl)s1,n,n,n,n,n,n
Cc1ccc(-c2nnn(CC(=O)N(Cc3cccs3)C(C(=O)NCC3CCCO3)c3ccco3)n2)o1 (configuration not stated),n,n,n,n,n,n
Cc1cc(C(=O)NCCN2CCN(c3cccc(Cl)c3)CC2)n(-c2ccccc2)n1,n,n,n,n,n,59
Cc1ccnc(N2C(=O)c3cccc4c([N+](=O)[O-])ccc(c34)C2=O)c1,n,n,n,n,36,n
CCCCNC(C(=O)Nc1cccc(S(=O)(=O)N2CCOCC2)c1)c1ccccc1 (configuration not stated),n,n,n,n,35.9,n
